Assay results reported in ChEMBL document CHEMBL3085708, “Identification and profiling of 3,5-dimethyl-isoxazole-4-carboxylic acid [2-methyl-4-((2S,3'S)-2-methyl-[1,3']bipyrrolidinyl-1'-yl)phenyl] amide as histamine H(3) receptor antagonist for the treatment of depression” (Bioorg Med Chem Lett, 2013).
Calls of active or inactive are those of the source. The rule behind the calls is not given here.

Legend:
[1] = Dissociation constant, pKa of the compound; type: physicochemical
Rattus norvegicus = assay: Antidepression-like activity in rat assessed as decrease in immobility time at 60 mg/kg, po by forced swimming test; type: functional, organism-based; set-up: dose 60 mg/kg
In short: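 Rat forced-swim test, immobility time as read-out. Test agent given po in MC/0.6% + H2O at 1, 3 and 10 mg/kg; imipramine reference at 60 mg/kg po.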

Histamine receptor H3 = Histamine receptor H3 (Macaca mulatta, UniProt Q865E1); assay: Displacement of [3H]N-alpha-methylhistamine from recombinant rhesus monkey histamine H3 receptor transfected in CHO cells after 1 hr by scintillation counting analysis; type: cell-based
Histamine receptor H3, sequence (Q865E1 whole entry): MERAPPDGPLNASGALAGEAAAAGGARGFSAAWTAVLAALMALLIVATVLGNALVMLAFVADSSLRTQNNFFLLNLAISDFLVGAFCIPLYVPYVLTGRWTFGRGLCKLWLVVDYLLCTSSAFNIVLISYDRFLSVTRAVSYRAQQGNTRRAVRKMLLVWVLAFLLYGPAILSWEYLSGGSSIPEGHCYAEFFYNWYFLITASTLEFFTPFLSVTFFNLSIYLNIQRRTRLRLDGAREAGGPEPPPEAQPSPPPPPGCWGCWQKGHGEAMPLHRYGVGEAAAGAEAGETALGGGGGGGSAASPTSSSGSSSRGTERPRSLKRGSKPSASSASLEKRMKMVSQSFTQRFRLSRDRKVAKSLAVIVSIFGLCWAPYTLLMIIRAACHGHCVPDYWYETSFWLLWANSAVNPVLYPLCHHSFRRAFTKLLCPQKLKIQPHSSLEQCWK
In short: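 Membranes from CHO cells stably expressing recombinant rhesus monkey H3 receptor; displacement of [3H]N-α-methyl-histamine, reported as Ki.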

Compound	pKa [1]	Activity (Rattus norvegicus)	Ki (Histamine receptor H3)
Cc1nc(C(=O)Nc2ccc(N3CC[C@H](N4CCC[C@@H]4C)C3)cc2C)co1	10.1	–	–
CN(C)CCCN1c2ccccc2CCc2ccccc21	–	Active	–
Cc1cc(N2CC[C@H](N3CCC[C@@H]3C)C2)ccc1NC(=O)c1ccoc1	10.1	–	–
Cc1cc(N2CC[C@H](N3CCC[C@@H]3C)C2)ccc1NC(=O)c1cc(F)ccc1C	10.1	–	–
Cc1nc(N2CC[C@H](N3CCC[C@@H]3C)C2)ccc1NC(=O)Cc1ccccc1	9.9	–	–
Cc1nc(N2CC[C@H](N3CCC[C@@H]3C)C2)ccc1NC(=O)c1ccccc1	9.9	–	3 nM
Cc1cc(N2CC[C@H](N3CCC[C@@H]3C)C2)ccc1NC(=O)c1ccco1	10.1	–	–
Cc1cccc(C(=O)Nc2ccc(N3CC[C@H](N4CCC[C@@H]4C)C3)cc2C)n1	10.1	–	1.4 nM
Cc1cc(C(=O)Nc2ccc(N3CC[C@H](N4CCC[C@@H]4C)C3)cc2C)on1	10.1	–	–
Cc1cc(N2CC[C@H](N3CCC[C@@H]3C)C2)ccc1NC(=O)c1cc(C)n(C)n1	10.1	–	–
Cc1cc(C(=O)Nc2ccc(N3CC[C@H](N4CCC[C@@H]4C)C3)cc2C)n[nH]1	12.1	–	–
Cc1nc(N2CC[C@H](N3CCC[C@@H]3C)C2)ccc1NC(=O)c1cccc2ccccc12	9.9	–	–
Cc1nc(N2CC[C@H](N3CCC[C@@H]3C)C2)ccc1NS(=O)(=O)c1ccc(F)c(F)c1	10	–	–
